Data taken from ChEMBL document CHEMBL2034980, “N⁴-Phenyl-substituted 2-acetylpyridine thiosemicarbazones: cytotoxicity against human tumor cells, structure-activity relationship studies and investigation on the mechanism of action” (Bioorg Med Chem, 2012).
Activity calls are given as the source filed them. The calls are words filed in the database; no cut-off is given here.

Key:
[1] = system: T98G; assay: Induction of apoptosis in human T98G cells assessed as cell shrinkage at 1 uM after 48 hrs by DAPI staining; assay type: functional, cell-based
[2] = system: MCF7; assay: Induction of apoptosis in human MCF7 cells assessed as DNA fragmentation at 1 uM after 48 hrs by DAPI staining; assay type: functional, cell-based
Procedure, shortened: (§1)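 Cells were treated at 1 μM for 48 h, washed in PBS and fixed in 70% methanol for 30 min at room temperature. They were stained with 0.4 μg mL⁻¹ DAPI for 1 h in the dark, and nuclear condensation and fragmentation were scored by fluorescence microscopy (385–410 nm).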

[3] = system: U-87MG ATCC; assay: Induction of apoptosis in human U87 cells assessed as cell shrinkage at 1 uM after 48 hrs by DAPI staining; assay type: functional, cell-based
[4] = system: U-87MG ATCC; assay: Induction of apoptosis in human U87 cells assessed as chromatin condensation at 1 uM after 48 hrs by DAPI staining; assay type: functional, cell-based; procedure, shortened: as §1
[5] = system: U-87MG ATCC; assay: Induction of apoptosis in human U87 cells assessed as DNA fragmentation at 1 uM after 48 hrs by DAPI staining; assay type: functional, cell-based; procedure, shortened: as §1
[6] = system: T98G; assay: Induction of apoptosis in human T98G cells assessed as membrane blebbing at 1 uM after 48 hrs […]; assay type: functional, cell-based
[7] = system: U-87MG ATCC; assay: Induction of apoptosis in human U87 cells assessed as chromatin condensation at 1 uM after 48 hrs by acridine orange/ethidium bromide staining-based microscopy; assay type: functional, cell-based
Procedure, shortened: (§2)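 After 48 h at 1 μM, cells were incubated for 15 min in serum-free medium containing 1 μg mL⁻¹ acridine orange and 1 μg mL⁻¹ ethidium bromide. The medium was removed and cells imaged by inverted fluorescence microscopy (530–650 nm). Green/orange nuclear patterns and acidic cytoplasmic vacuoles were scored.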

[8] = (§3) Cytotoxicity against human U87 cells expressing wild-type p53 after 48 hrs by MTT assay; assay type: functional, cell-based, U-87MG ATCC; details: U-87 MG, read-out: IC50
Procedure, shortened: (§4)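 MTT assay. Cells were grown in DMEM with 10% FBS and penicillin/streptomycin at 37 °C under 5% CO2, seeded at 1–2×10^3 cells/well and treated 12 h later with 1×10^-12 to 1×10^-5 M ([…] from DMSO stock, final DMSO <0.5%) for 48 h. MTT was added at 0.5 mg mL⁻¹, formazan dissolved in DMSO and read at 570 nm. IC50 is the concentration giving 50% cytotoxicity. Quadruplicates, ≥3 independent experiments.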

[9] = system: U-87MG ATCC; assay: as §3; assay type: functional, cell-based; procedure, shortened: as §4
[10] = system: MCF7; assay: Induction of apoptosis in human MCF7 cells assessed as irregularities in cellular shape at 1 uM after 48 hrs by DAPI staining; assay type: functional, cell-based
[11] = system: MCF7; assay: Induction of apoptosis in human MCF7 cells assessed as membrane blebbing at 1 uM after 48 hrs by DAPI staining; assay type: functional, cell-based
[12] = system: MCF7; assay: Induction of apoptosis in human MCF7 cells assessed as chromatin condensation at 1 uM after 48 hrs by DAPI staining; assay type: functional, cell-based; procedure, shortened: as §1
[13] = system: U-87MG ATCC; assay: Induction of apoptosis in human U87 cells assessed as appearance of autophagolysosomes at 1 uM after 48 hrs by acridine orange/ethidium bromide staining-based microscopy; assay type: functional, cell-based; procedure, shortened: as §2
[14] = system: MCF7; assay: Cytotoxicity against human MCF7 cells after 48 hrs by MTT assay; assay type: functional, cell-based; details: for IC50: MCF7, 48 h, read-out: IC50; procedure, shortened: as §4
[15] = system: MCF7; assay: Induction of apoptosis in human MCF7 cells assessed as appearance of autophagolysosomes at 1 uM after 48 hrs by acridine orange/ethidium bromide staining-based microscopy; assay type: functional, cell-based; procedure, shortened: as §2
[16] = system: U-87MG ATCC; assay: Induction of apoptosis in human U87 cells assessed as irregularities in cellular shape at 1 uM after 48 hrs by DAPI staining; assay type: functional, cell-based
[17] = Haemolytic activity in human RBC after 1 hr by photometry; assay type: ADME, cell-based; details: Erythrocyte
Procedure, shortened: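 Human EDTA blood was spun at 700xg for 10 min and the erythrocytes washed three times in cold PBS pH 7.4, then resuspended in it. Cells were incubated with varying compound concentrations for 1 h at 37 °C with shaking. After centrifugation, released haemoglobin was read at 540 nm to give the IC50. Mean ± SD, n = 4.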

[18] = system: T98G; assay: Induction of apoptosis in human T98G cells assessed as chromatin condensation at 1 uM after 48 hrs by acridine orange/ethidium bromide staining-based microscopy; assay type: functional, cell-based; procedure, shortened: as §2
[19] = system: T98G; assay: Induction of apoptosis in human T98G cells assessed as chromatin condensation at 1 uM after 48 hrs by DAPI staining; assay type: functional, cell-based; procedure, shortened: as §1
[20] = system: MCF7; assay: Induction of apoptosis in human MCF7 cells assessed as cell shrinkage at 1 uM after 48 hrs by DAPI staining; assay type: functional, cell-based
[21] = system: T98G; assay: Cytotoxicity against human T98G cells expressing mutant p53 after 48 hrs by MTT assay; assay type: functional, cell-based; details: for IC50: read-out: IC50; procedure, shortened: as §4
[22] = system: T98G; assay: Induction of apoptosis in human T98G cells assessed as DNA fragmentation at 1 uM after 48 hrs by DAPI staining; assay type: functional, cell-based; procedure, shortened: as §1
[23] = system: MCF7; assay: Induction of apoptosis in human MCF7 cells assessed as chromatin condensation at 1 uM after 48 hrs by acridine orange/ethidium bromide staining-based microscopy; assay type: functional, cell-based; procedure, shortened: as §2
[24] = system: U-87MG ATCC; assay: Induction of apoptosis in human U87 cells assessed as membrane blebbing at 1 uM after 48 hrs by DAPI staining; assay type: functional, cell-based
[25] = system: T98G; assay: Induction of apoptosis in human T98G cells assessed as irregularities in cellular shape at 1 uM after 48 hrs by DAPI staining; assay type: functional, cell-based
[26] = system: T98G; assay: Induction of apoptosis in human T98G cells assessed as appearance of autophagolysosomes at 1 uM after 48 hrs by acridine orange/ethidium bromide staining-based microscopy; assay type: functional, cell-based; procedure, shortened: as §2

Structure (SMILES)	Activity [1]	Activity [2]	Activity [3]	Activity [4]	Activity [5]	Activity [6]	Activity [7]	IC50 [8] [nM]	Activity [9]	Activity [10]	Activity [11]	Activity [12]	Activity [13]	Activity [14]	IC50 [14] [nM]	Activity [15]	Activity [16]	IC50 [17] [nM]	Activity [18]	Activity [19]	other results
CC(=NNC(=S)Nc1cccc(Cl)c1)c1ccccn1 (mixture of isomers)	Active	Active	Active	Active	Active	Active	Active	31	Dose-dependent effect	Active	Active	Active	Active	Dose-dependent effect	24	Active	Active	> 10000	Active	Active	Activity [20]: Active; Activity [21]: Dose-dependent effect; IC50 [21]: 1 nM; Activity [22]: Active; Activity [23]: Active; Activity [24]: Active; Activity [25]: Active; Activity [26]: Active
CC(=NNC(=S)Nc1ccc(I)cc1)c1ccccn1 (mixture of isomers)	Active	Active	Active	Active	Active	Active	Active	59	Dose-dependent effect	Active	Active	Active	Active	Dose-dependent effect	6.6	Active	Active	> 10000	Active	Active	Activity [20]: Active; Activity [21]: Dose-dependent effect; IC50 [21]: 64 nM; Activity [22]: Active; Activity [23]: Active; Activity [24]: Active; Activity [25]: Active; Activity [26]: Active
CC(=NNC(=S)Nc1ccccc1)c1ccccn1 (mixture of isomers)	Active	Active	Active	Active	Active	Active	Active	1.4	Dose-dependent effect	Active	Active	Active	Active	Dose-dependent effect	0.18	Active	Active	> 10000	Active	Active	Activity [20]: Active; Activity [21]: Dose-dependent effect; IC50 [21]: 6.8 nM; Activity [22]: Active; Activity [23]: Active; Activity [24]: Active; Activity [25]: Active; Activity [26]: Active
CC(=NNC(=S)Nc1ccccc1F)c1ccccn1 (mixture of isomers)	Active	Active	Active	Active	Active	Active	Active	5	Dose-dependent effect	Active	Active	Active	Active	Dose-dependent effect	0.39	Active	Active	> 10000	Active	Active	Activity [20]: Active; Activity [21]: Dose-dependent effect; IC50 [21]: 3.1 nM; Activity [22]: Active; Activity [23]: Active; Activity [24]: Active; Activity [25]: Active; Activity [26]: Active
CC(=NNC(=S)Nc1ccc(F)cc1)c1ccccn1 (mixture of isomers)	Active	Active	Active	Active	Active	Active	Active	10	Dose-dependent effect	Active	Active	Active	Active	Dose-dependent effect	1.2	Active	Active	> 10000	Active	Active	Activity [20]: Active; Activity [21]: Dose-dependent effect; IC50 [21]: 17 nM; Activity [22]: Active; Activity [23]: Active; Activity [24]: Active; Activity [25]: Active; Activity [26]: Active
CC(=NNC(=S)Nc1ccccc1[N+](=O)[O-])c1ccccn1 (mixture of isomers)	Active	Active	Active	Active	Active	Active	Active	4.3	Dose-dependent effect	Active	Active	Active	Active	Dose-dependent effect	5.7	Active	Active	> 10000	Active	Active	Activity [20]: Active; Activity [21]: Dose-dependent effect; IC50 [21]: 6.6 nM; Activity [22]: Active; Activity [23]: Active; Activity [24]: Active; Activity [25]: Active; Activity [26]: Active
CC(=NNC(=S)Nc1ccccc1I)c1ccccn1 (mixture of isomers)	Active	Active	Active	Active	Active	Active	Active	6.1	Dose-dependent effect	Active	Active	Active	Active	Dose-dependent effect	4.1	Active	Active	> 10000	Active	Active	Activity [20]: Active; Activity [21]: Dose-dependent effect; IC50 [21]: 8.1 nM; Activity [22]: Active; Activity [23]: Active; Activity [24]: Active; Activity [25]: Active; Activity [26]: Active
